Test results reported in PMC12166256 (Clinical Pharmacology and Therapeutics, 2025).
Marks after values point to notes of the source that are not given here.

Tests used:
[1] = SAD study: plasma pharmacokinetics; format: in vivo, human; conditions: for plasma concentrations: SAD 5 mg, below the LLOQ
How it was run: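 Healthy males aged 18–55 got single oral doses in six SAD cohorts (5–600 mg), 6 active and 2 placebo per cohort, all fasted. Plasma was drawn pre-dose and at 1, 2, 3, 4, 6, 8, 12, 18, 24, 36, 48, 60 and 72 h; 96 h only for dose levels 4–6. LC–MS/MS, LLOQ 2 ng/mL. Non-compartmental parameters; AUC excluded when extrapolation exceeded 30%.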

[2] = Food effect study: plasma pharmacokinetics; format: in vivo, human; conditions: for AUC (0 to infinity), geometric mean / AUC (0 to infinity), mean ± SD / C max, geometric mean / C max, mean ± SD / t 1/2z, geometric mean / t 1/2z, mean ± SD / t lag, median / t max, median: 200 mg single dose
[3] = biological target: sTNFα (Homo sapiens, UniProt P01375); assay: sTNFα target occupancy, ex vivo zymosan stimulation of blood, ELISA; format: in vivo
How it was run: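 Blood came from the 400 and 600 mg single-dose cohorts (pre-dose and 3 h post-dose) and all multiple-dose cohorts (pre-dose Day 1; pre-dose and 3 h Day 14). It was stimulated ex vivo with zymosan. ELISA measured total and compound-occupied TNFα to derive percent occupancy and percent change from baseline, summarised descriptively by group and time point.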

[4] = tested on: TNFα; conditions: in vitro; cited from earlier work
[5] = tested on: TNF; conditions: read-out: 50% inhibitory concentration [IC50], TNF inhibition; in vitro; cited from earlier work
[6] = tested on: collagen-induced arthritis mouse model; conditions: cited from earlier work
[7] = cited from earlier work

Chain of sTNFα (P01375 77-233 limits assumed): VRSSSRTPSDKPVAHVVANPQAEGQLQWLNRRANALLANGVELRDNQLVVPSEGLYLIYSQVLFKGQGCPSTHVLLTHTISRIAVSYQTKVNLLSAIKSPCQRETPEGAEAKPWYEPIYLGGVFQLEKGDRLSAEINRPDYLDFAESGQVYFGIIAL

With CN1C(=O)c2cccc(OC(F)F)c2[C@H]2C[C@@H]1c1nc3ccc(-c4cnc(C5(N)CCC5)nc4)cc3n12 [Balinatunfib] the plasma concentrations [1] was under 2 ng/mL, the plasma concentrations ([1]; listed as balinatunfib) was “In the SAD study, all doses were administered under fasted conditions. The PK parameters were not calculable for any participant receiving a single dose of 5 mg balinatunfib, as all concentrations were below the LLOQ (2 ng/mL)” and the “C max, geometric mean” value ([1]; SAD 20 mg fasted) was “(5.12) [24] ng/mL”. For the same compound, the “C max, mean ± SD” value ([1]; SAD 20 mg fasted) was 5.25 ± 1.24 ng/mL, the “t last, median” value ([1]; SAD 20 mg fasted) was 18.05 h and the “t max, median” value ([1]; SAD 20 mg fasted) was 5.00 h. The “AUC (0 to infinity), mean” value ([1]; SAD 20 mg fasted, n = 1) was 101 ^b ± NC ng·h/mL, the “t 1/2z, geometric mean” value ([1]; SAD 20 mg fasted, n = 5) was “(13.6) [48] h” and the “t 1/2z, mean” value ([1]; SAD 20 mg fasted, n = 5) was 15.0 ^c ± 7.21 h. For the same compound, the “AUC (0 to infinity), geometric mean” value ([1]; SAD 60 mg fasted) was “(409) [25] ng·h/mL”, the “AUC (0 to infinity), mean ± SD” value ([1]; SAD 60 mg fasted) was 420 ± 103 ng·h/mL and the “C max, geometric mean” value ([1]; SAD 60 mg fasted) was “(20.5) [24] ng/mL”. The “C max, mean ± SD” value ([1]; SAD 60 mg fasted) was 21.0 ± 5.08 ng/mL, the “t 1/2z, geometric mean” value ([1]; SAD 60 mg fasted) was “(20.9) [28] h” and the “t 1/2z, mean ± SD” value ([1]; SAD 60 mg fasted) was 21.6 ± 6.14 h. The “t last, median” value ([1]; SAD 60 mg fasted) was 48.00 h, the “t max, median” value ([1]; SAD 60 mg fasted) was 2.50 h and the “AUC (0 to infinity), geometric mean” value ([1]; SAD 180 mg fasted) was “(2,330) [32] ng·h/mL”. For the same compound, the “AUC (0 to infinity), mean ± SD” value ([1]; SAD 180 mg fasted) was 2,450 ± 782 ng·h/mL, the “C max, geometric mean” value ([1]; SAD 180 mg fasted) was “(117) [36] ng/mL” and the “C max, mean ± SD” value ([1]; SAD 180 mg fasted) was 122 ± 43.7 ng/mL. For the same compound, the “t 1/2z, geometric mean” value ([1]; SAD 180 mg fasted) was “(27.1) [17] h”, the “t 1/2z, mean ± SD” value ([1]; SAD 180 mg fasted) was 27.4 ± 4.74 h and the “t last, median” value ([1]; SAD 180 mg fasted) was 96.21 h. The “t max, median” value ([1]; SAD 180 mg fasted) was 2.50 h, the “AUC (0 to infinity), geometric mean” value ([1]; SAD 400 mg fasted) was “(4,220) [49] ng·h/mL” and the “AUC (0 to infinity), mean ± SD” value ([1]; SAD 400 mg fasted) was 4,580 ± 2,240 ng·h/mL. For the same compound, the “C max, geometric mean” value ([1]; SAD 400 mg fasted) was “(261) [49] ng/mL”, the “C max, mean ± SD” value ([1]; SAD 400 mg fasted) was 285 ± 139 ng/mL and the “t 1/2z, geometric mean” value ([1]; SAD 400 mg fasted) was “(24.0) [26] h”. The “t 1/2z, mean ± SD” value ([1]; SAD 400 mg fasted) was 24.7 ± 6.47 h, the “t last, median” value ([1]; SAD 400 mg fasted) was 96.16 h and the “t max, median” value ([1]; SAD 400 mg fasted) was 3.00 h. For the same compound, the “AUC (0 to infinity), geometric mean” value ([1]; SAD 600 mg fasted) was “(8,900) [37] ng·h/mL”, the “AUC (0 to infinity), mean ± SD” value ([1]; SAD 600 mg fasted) was 9,640 ± 3,540 ng·h/mL and the “C max, geometric mean” value ([1]; SAD 600 mg fasted) was “(483) [39] ng/mL”. For the same compound, the “C max, mean ± SD” value ([1]; SAD 600 mg fasted) was 525 ± 206 ng/mL, the “t 1/2z, geometric mean” value ([1]; SAD 600 mg fasted) was “(23.9) [22] h” and the “t 1/2z, mean ± SD” value ([1]; SAD 600 mg fasted) was 24.4 ± 5.43 h. The “t last, median” value ([1]; SAD 600 mg fasted) was 96.01 h, the “t max, median” value ([1]; SAD 600 mg fasted) was 3.00 h and the “AUC higher in the fed state than in the fasted state” value ([2]; 200 mg) was 18%. The “AUClast higher in the fed state than in the fasted state” value ([2]; 200 mg) was 16%, the “C max higher in the fed state than in the fasted state” value ([2]; 200 mg) was 14% and the “delay of maximum plasma concentrations, fed compared to fasted” value ([2]; 200 mg) was 1 h. For the same compound, the “AUC (0 to infinity), geometric mean” value ([2]; fasted) was “(2,010) [26] ng·h/mL”, the “AUC (0 to infinity), mean ± SD” value ([2]; fasted) was 2,060 ± 539 ng·h/mL and the “C max, geometric mean” value ([2]; fasted) was “(119) [32] ng/mL”. The “C max, mean ± SD” value ([2]; fasted) was 123 ± 39.5 ng/mL, the “t 1/2z, geometric mean” value ([2]; fasted) was “(21.9) [23] h” and the “t 1/2z, mean ± SD” value ([2]; fasted) was 22.5 ± 5.23 h. The “t lag, median” value ([2]; fasted) was 0.00 h, the “t max, median” value ([2]; fasted) was 3.00 h and the “AUC (0 to infinity), geometric mean” value ([2]; fed) was “(2,340) [33] ng·h/mL”. The “AUC (0 to infinity), mean ± SD” value ([2]; fed) was 2,430 ± 815 ng·h/mL, the “C max, geometric mean” value ([2]; fed) was “(132) [35] ng/mL” and the “C max, mean ± SD” value ([2]; fed) was 138 ± 48.1 ng/mL. The “t 1/2z, geometric mean” value ([2]; fed) was “(27.3) [18] h”, the “t 1/2z, mean ± SD” value ([2]; fed) was 27.6 ± 4.84 h and the “t lag, median” value ([2]; fed) was 0.00 h. For the same compound, the “t max, median” value ([2]; fed) was 4.00 h, the “AUC geometric mean ratio, point estimate” value ([2]; 200 mg, fed vs. fasted) was 1.18 and the “AUClast geometric mean ratio, point estimate” value ([2]; 200 mg, fed vs. fasted) was 1.16. For the same compound, the “C max geometric mean ratio, point estimate” value ([2]; 200 mg, fed vs. fasted) was 1.14, the “effect of food on the PK characteristics” value ([2]; high-fat meal) was “no relevant effects” and the “sTNFα occupancy, mean” value ([3]; MAD 100 mg BID, D14 0 h) was 103.1%. The “sTNFα occupancy, median” value ([3]; MAD 100 mg BID, D14 0 h) was 104.0%, the “sTNFα occupancy, mean” value ([3]; MAD 100 mg BID, D14 3 h) was 104.9% and the “sTNFα occupancy, median” value ([3]; MAD 100 mg BID, D14 3 h) was 105.3%. For the same compound, the “sTNFα occupancy, mean” value ([3]; MAD 100 mg QD, D14 0 h) was 95.0%, the “sTNFα occupancy, median” value ([3]; MAD 100 mg QD, D14 0 h) was 96.8% and the “sTNFα occupancy, mean” value ([3]; MAD 100 mg QD, D14 3 h) was 97.2%. For the same compound, the “sTNFα occupancy, median” value ([3]; MAD 100 mg QD, D14 3 h) was 98.4%, the “sTNFα occupancy, mean” value ([3]; MAD 200 mg BID, D14 0 h) was 101.1% and the “sTNFα occupancy, median” value ([3]; MAD 200 mg BID, D14 0 h) was 101.8%. The “sTNFα occupancy, mean” value ([3]; MAD 200 mg BID, D14 3 h) was 105.2%, the “sTNFα occupancy, median” value ([3]; MAD 200 mg BID, D14 3 h) was 106.6% and the “sTNFα occupancy, mean” value ([3]; MAD 300 mg BID, D14 0 h) was 101.3%. The “sTNFα occupancy, median” value ([3]; MAD 300 mg BID, D14 0 h) was 101.8%, the “sTNFα occupancy, mean” value ([3]; MAD 300 mg BID, D14 3 h) was 99.8% and the “sTNFα occupancy, median” value ([3]; MAD 300 mg BID, D14 3 h) was 102.8%. For the same compound, the sTNFα target occupancy ([3]; SAD 400 mg and 600 mg cohorts, 3 hours after dosing) was ~ 100%, the “sTNFα occupancy, mean” value ([3]; SAD 400 mg, D1 3 h) was 102.2% and the “sTNFα occupancy, median” value ([3]; SAD 400 mg, D1 3 h) was 105.3%. For the same compound, the “sTNFα occupancy, mean” value ([3]; SAD 600 mg, D1 3 h) was 109.3%, the “sTNFα occupancy, median” value ([3]; SAD 600 mg, D1 3 h) was 109.2% and the “concentration leading to 90% occupancy of TNFα [OCC90]” value [4] was 16 nM. The IC50 [5] was 35 nM, the “average free efficacious exposure in mice” value ([6]; collagen-induced arthritis mouse model) was 24 nM and the “efficacy in collagen-induced arthritis mouse model” value ([6]; in vivo) was “antibody‐like efficacy”. For the same compound, the bioavailability ([7]; across animal species) was “moderate to high”, the fraction unbound ([7]; preclinical studies) was “high” and the tissue distribution ([7]; preclinical studies) was “high”.
